# Assay results: ChEMBL document CHEMBL2417424, “Synthesis, structure, and antibiotic activity of aryl-substituted LpxC inhibitors” (J Med Chem, 2013)
# Key:
# [1] = tested on: Escherichia coli; assay: Antimicrobial activity against Escherichia coli W3110PA after 22 hrs by MTT assay; assay type: functional
# How it was run: (§1)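 Broth microdilution (modified NCCLS) in 96-well plates, LB medium with 5% DMSO; 2-fold compound series spanning 0.0005–1, 0.0025–5 or 0.024–50 µg/mL. Cells grown to OD600 0.6, diluted 100-fold, added to wells; 22 h at 37 °C, then MTT (1 mg/mL) 3 h at 37 °C. MIC = lowest concentration with no visible colour change; triplicate.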
# [2] = tested on: Escherichia coli; assay: Ratio of MIC for wild type Escherichia coli W3110 to MIC for Escherichia coli CMR300; assay type: functional
# [3] = tested on: Pseudomonas aeruginosa; assay: Antimicrobial activity against Pseudomonas aeruginosa PAO1 after 22 hrs by MTT assay; assay type: functional; conditions: PAO1, 22 h; how it was run: as §1
# [4] = tested on: Escherichia coli; assay: Antimicrobial activity against Escherichia coli CMR300 after 22 hrs by MTT assay; assay type: functional; conditions: CMR300, 22 h; how it was run: as §1
# [5] = tested on: Escherichia coli; assay: Antimicrobial activity against wild type Escherichia coli W3110 after 22 hrs by MTT assay; assay type: functional; conditions: W3110, 22 h; how it was run: as §1
# [6] = tested on: Francisella novicida; assay: Ratio of LPC-011 MIC to compound MIC for Francisella novicida U 112 after 22 hrs by MTT assay; assay type: functional, Francisella tularensis subsp. novicida
# [7] = tested on: Francisella novicida; assay: Antimicrobial activity against Francisella novicida U 112 after 22 hrs by MTT assay; assay type: functional, Francisella tularensis subsp. novicida; conditions: Francisella tularensis, U 112, 22 h
# How it was run: (§2)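 Broth microdilution in triplicate (modified NCCLS) in LB with 5% DMSO, using 2-fold compound series over 0.0005–1, 0.0025–5 or 0.024–50 µg/mL. Cells grown to OD600 0.6 were diluted 100-fold into the wells and incubated 22 h at 37 °C. A 1 mg/mL MTT solution was added for 3 h more at 37 °C. MIC = lowest concentration with no visible yellow-to-black colour change.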
# [8] = tested on: Vibrio cholerae; assay: Antimicrobial activity against Vibrio cholerae P4 after 22 hrs by MTT assay; assay type: functional; conditions: P4, 22 h; how it was run: as §2
# [9] = tested on: Klebsiella pneumoniae; assay: Antimicrobial activity against Klebsiella pneumoniae 43816 after 22 hrs by MTT assay; assay type: functional; conditions: Klebsiella pneumoniae, 43816, 22 h; how it was run: as §1
# [10] = tested on: Salmonella typhimurium; assay: Antimicrobial activity against Salmonella enterica typhimurium LT2 after 22 hrs by MTT assay; assay type: functional, Salmonella enterica subsp. enterica serovar Typhimurium; conditions: LT2, 22 h; how it was run: as §1
# [11] = biological target: T1, UDP-3-O-acyl-N-acetylglucosamine deacetylase (Escherichia coli K-12) (UniProt P0A725); assay: Ratio of LPC-011 Ki to compound Ki for Escherichia coli LpxC enzyme
# T1 sequence (whole entry): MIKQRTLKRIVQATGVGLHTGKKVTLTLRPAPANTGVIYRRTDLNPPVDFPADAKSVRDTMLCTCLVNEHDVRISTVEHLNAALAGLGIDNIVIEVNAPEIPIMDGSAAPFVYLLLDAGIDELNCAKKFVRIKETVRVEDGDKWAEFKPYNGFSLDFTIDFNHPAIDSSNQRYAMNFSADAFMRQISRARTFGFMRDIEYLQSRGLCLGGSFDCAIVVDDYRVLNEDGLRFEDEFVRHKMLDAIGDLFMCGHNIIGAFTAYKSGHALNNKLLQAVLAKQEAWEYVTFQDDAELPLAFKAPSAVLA
# [12] = biological target: T2, UDP-3-O-acyl-N-acetylglucosamine deacetylase (Escherichia coli K-12, UniProt P0A725); assay: Inhibition of Escherichia coli LpxC enzyme using UDP-3-O-[(R)-3-hydroxymyristoyl]-N-acetyl glucosamine and [gamma-32P] UDP-3-O-[(R)-3-hydroxymyristoyl]-N-acetylglucosamine as substrate after 1 to 4 hrs
# T2 sequence (P0A725 whole entry): T1 sequence (whole entry)
# [13] = Ratio of MIC for Pseudomonas aeruginosa PAO1 to MIC for Escherichia coli W3110PA; assay type: functional
SMILES,MIC [1],Ratio [2],MIC [3],MIC [4],MIC [5],Ratio [6],MIC [7],MIC [8],MIC [9],MIC [10],Ratio Ki [11],Ki [12],Ratio [13]
Nc1ccc(C#CC#Cc2ccc(C(=O)N[C@@H](Cc3ccccc3)C(=O)NO)cc2)cc1,> 50 µg/mL,450,> 50 µg/mL,0.014 µg/mL,6.3 µg/mL,–,–,–,–,–,–,–,–
Nc1ccc(C#CC#Cc2ccc(C(=O)N[C@@H](Cc3c[nH]cn3)C(=O)NO)cc2)cc1,6.3 µg/mL,20,6.3 µg/mL,0.02 µg/mL,0.4 µg/mL,–,–,–,–,–,–,–,–
C[C@](O)(c1c[nH]nn1)[C@H](NC(=O)c1ccc(C#CC#Cc2ccc(N)cc2)cc1)C(=O)NO,0.5 µg/mL,–,0.5 µg/mL,0.004 µg/mL,0.06 µg/mL,2,1 µg/mL,0.03 µg/mL,0.25 µg/mL,0.1 µg/mL,1.6,0.024 nM,–
Nc1ccc(C#CC#Cc2ccc(C(=O)N[C@@H](Cc3ccc(O)cc3)C(=O)NO)cc2)cc1,4.7 µg/mL,80,12.5 µg/mL,0.01 µg/mL,0.8 µg/mL,–,–,–,–,–,–,–,3
C[C@@H](O)[C@H](NC(=O)c1ccc(C#Cc2ccc(CN3CCOCC3)cc2)cc1)C(=O)NO,1.3 µg/mL,–,1.6 µg/mL,0.01 µg/mL,0.2 µg/mL,–,3.1 µg/mL,0.16 µg/mL,0.64 µg/mL,0.16 µg/mL,–,–,–
Nc1ccc(C#CC#Cc2ccc(C(=O)N[C@H](C(=O)NO)[C@H](O)c3ccc(O)cc3)cc2)cc1,> 50 µg/mL,333,> 50 µg/mL,0.15 µg/mL,50 µg/mL,–,–,–,–,–,–,–,–
Nc1ccc(C#CC#Cc2ccc(C(=O)N[C@H](C(=O)NO)[C@@H](O)c3ccc(O)cc3)cc2)cc1,0.9 µg/mL,43,1 µg/mL,0.003 µg/mL,0.13 µg/mL,–,–,–,–,–,–,–,–
C[C@@H](O)[C@H](NC(=O)c1ccc(C#CC#Cc2ccc(N)cc2)cc1)C(=O)NO,0.32 µg/mL,30,0.32 µg/mL,0.001 µg/mL,0.03 µg/mL,–,2.5 µg/mL,0.01 µg/mL,0.13 µg/mL,0.024 µg/mL,–,–,–
Nc1ccc(C#CC#Cc2ccc(C(=O)N[C@@H](Cc3c[nH]c4ccccc34)C(=O)NO)cc2)cc1,> 50 µg/mL,208,> 50 µg/mL,0.06 µg/mL,12.5 µg/mL,–,–,–,–,–,–,–,–
C[C@](O)(c1ccc(O)cc1)[C@H](NC(=O)c1ccc(C#CC#Cc2ccc(N)cc2)cc1)C(=O)NO,0.5 µg/mL,300,0.7 µg/mL,0.0001 µg/mL,0.03 µg/mL,2,0.63 µg/mL,0.016 µg/mL,0.16 µg/mL,0.05 µg/mL,1.6,0.024 nM,–
C[C@@](O)(c1ccc(O)cc1)[C@H](NC(=O)c1ccc(C#CC#Cc2ccc(N)cc2)cc1)C(=O)NO,3.2 µg/mL,62,5 µg/mL,0.008 µg/mL,0.5 µg/mL,–,–,–,–,–,–,–,–
